Laboratory results from ChEMBL document CHEMBL1132300, “1,3-Disubstituted benzazepines as novel, potent, selective neuropeptide Y Y1 receptor antagonists” (J Med Chem, 1999).

target: T1, Neuropeptide Y receptor type 1 (Homo sapiens, UniProt P25929); experiment: In vitro binding affinity towards Neuropeptide Y receptor type 1 was determined as potency to displace [125I]-peptide YY binding to human neuroblastoma SK-N-MC cells; type: cell-based
T1 sequence (P25929 whole entry): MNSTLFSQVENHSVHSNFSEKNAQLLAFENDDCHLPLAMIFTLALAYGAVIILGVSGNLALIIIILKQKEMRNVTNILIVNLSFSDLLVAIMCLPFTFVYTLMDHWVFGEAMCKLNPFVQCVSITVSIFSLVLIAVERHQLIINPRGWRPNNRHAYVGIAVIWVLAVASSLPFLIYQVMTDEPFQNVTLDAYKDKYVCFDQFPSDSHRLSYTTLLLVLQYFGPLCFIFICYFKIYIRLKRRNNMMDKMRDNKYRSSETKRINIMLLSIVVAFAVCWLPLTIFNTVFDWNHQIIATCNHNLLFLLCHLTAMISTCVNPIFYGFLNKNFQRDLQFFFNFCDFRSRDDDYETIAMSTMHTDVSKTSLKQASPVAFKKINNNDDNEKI
Summary of the method: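 Intact SK-N-MC cells grown 2 days, washed with HEPES (20 mM)-buffered Hank's solution pH 7.4 plus 1% BSA, then incubated with 0.1 nM [125I]PYY and varying concentrations of unlabeled compound at 37 °C for 60 min. Washed twice with ice-cold buffer, lysed in 1 N NaOH, gamma-counted. Nonspecific binding defined with 10^-6 M NPY.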

Ki | Compound
610 nM | CC(C)NC(=O)Nc1cccc(CN2C(=O)C(NC(=O)Nc3ccc(-c4ccccc4)cc3)CCc3ccccc32)c1 (stereo not drawn)
17 nM | CC(C)NC(=O)Nc1cccc(CN2C(=O)C(NC(=O)Nc3ccc4ocnc4c3)CCc3ccccc32)c1 (stereo not drawn)
1400 nM | CC(C)NC(=O)Nc1cccc(CN2C(=O)C(CNC(=O)Nc3ccccc3)CCc3ccccc32)c1 (stereo not drawn)
28 nM | CC(C)NC(=O)Nc1cccc(CN2C(=O)C(NC(=O)Nc3ccc4c(c3)OCO4)CCc3ccccc32)c1 (stereo not drawn)
> 10000 nM | CC(C)NC(=O)Nc1cccc(CN2C(=O)C(NC(=O)Nc3cc[nH]n3)CCc3ccccc32)c1 (stereo not drawn)
88 nM | CC(C)NC(=O)Nc1cccc(CN2C(=O)C(NC(=O)Nc3ccc([N+](=O)[O-])cc3)CCc3ccccc32)c1 (stereo not drawn)
26 nM | CC(C)NC(=O)Nc1cccc(CN2C(=O)C(NC(=O)Nc3ccc4[nH]ncc4c3)CCc3ccccc32)c1 (stereo not drawn)
780 nM | CC(C)NC(=O)Nc1cccc(CN2C(=O)C(NC(=O)Nc3ccc4c(c3)C(=O)N(C)C4=O)CCc3ccccc32)c1 (stereo not drawn)
7.6 nM | CC(C)NC(=O)Nc1cccc(CN2C(=O)C(NC(=O)Nc3ccccc3F)CCc3ccccc32)c1 (stereo not drawn)
7300 nM | CNC(=O)Nc1cccc(CN2C(=O)C(NC(=O)Nc3ccccc3)CCc3ccccc32)c1 (stereo not drawn)
18 nM | CC(C)NC(=O)Nc1cccc(CN2C(=O)C(NC(=O)Nc3ccc4c(c3)OCCO4)CCc3ccccc32)c1 (stereo not drawn)
> 10000 nM | CC(C)NC(=O)Nc1nc(CN2C(=O)C(NC(=O)Nc3ccc(F)cc3F)CCc3ccccc32)cs1 (stereo not drawn)
82 nM | CC(C)NC(=O)Nc1cccc(CN2C(=O)C(NC(=O)Nc3ccc(O)cc3)CCc3ccccc32)c1 (stereo not drawn)
> 10 nM | COC(=O)Nc1cccc(CN2C(=O)C(NC(=O)Nc3ccccc3)CCc3ccccc32)c1 (stereo not drawn)
7.8 nM | CC(C)NC(=O)Nc1cccc(CN2C(=O)C(NC(=O)Nc3ccc(F)cc3F)CCc3ccccc32)c1 (stereo not drawn)
690 nM | CC(C)OC(=O)Nc1cccc(CN2C(=O)C(NC(=O)Nc3ccccc3)CCc3ccccc32)c1 (stereo not drawn)
24 nM | CC(C)NC(=O)Nc1cccc(CN2C(=O)C(NC(=O)Nc3ccc4scnc4c3)CCc3ccccc32)c1 (stereo not drawn)
65 nM | CC(C)NC(=O)Nc1cccc(CN2C(=O)C(N=C(NCCO)Nc3ccc(O)cc3)CCc3ccccc32)c1 (stereo not drawn)
17 nM | CC(C)NC(=O)Nc1cccc(CN2C(=O)C(NC(=O)Nc3ccc4c(c3)CCC4)CCc3ccccc32)c1 (stereo not drawn)
83 nM | CC(C)NC(=O)Nc1cccc(CN2C(=O)C(NC(=O)Nc3ccncc3)CCc3ccccc32)c1 (stereo not drawn)
25 nM | CC(C)NC(=O)Nc1cccc(CN2C(=O)C(NC(=O)Nc3ccc4c(c3)C(=O)NC4=O)CCc3ccccc32)c1 (stereo not drawn)
160 nM | CC(C)NC(=O)Nc1cccc(CN2C(=O)C(NC(=O)Nc3nccs3)CCc3ccccc32)c1 (stereo not drawn)
43 nM | CC(C)NC(=O)Nc1cccc(CN2C(=O)C(NC(=O)Nc3ccccc3)CCc3ccccc32)c1 (stereo not drawn)
140 nM | CC(C)NC(=O)Nc1cccc(CN2C(=O)C(NC(=O)Nc3cnc4ccccc4c3)CCc3ccccc32)c1 (stereo not drawn)

Second part, the compound before the results:

Compound | Ki
C/N=C(/Nc1ccc(O)cc1)NC1CCc2ccccc2N(Cc2cccc(NC(=O)NC(C)C)c2)C1=O (stereo not drawn) | 7.3 nM
CC(C)NC(=O)Nc1cccc(CN2C(=O)C(NC(=O)Nc3ccc4ncccc4c3)CCc3ccccc32)c1 (stereo not drawn) | 56 nM
O=C(Nc1ccccc1)NC1CCc2ccccc2N(Cc2cccc(NC(=O)N3CCOCC3)c2)C1=O (stereo not drawn) | > 10000 nM
CC(C)NC(=O)Nc1cccc(CN2C(=O)C(N=C(Nc3ccc(O)cc3)NC(C)C)CCc3ccccc32)c1 (stereo not drawn) | 36 nM
CC(C)NC(=O)Nc1cccc(CN2C(=O)C(NC(=O)Nc3ccccn3)CCc3ccccc32)c1 (stereo not drawn) | 240 nM
CC(C)NC(=O)Nc1cccc(CN2C(=O)C(NC(=O)Oc3ccccc3)CCc3ccccc32)c1 (stereo not drawn) | 2100 nM
CC(C)NC(=O)Nc1cccc(CN2C(=O)C(COC(=O)Nc3ccccc3)CCc3ccccc32)c1 (stereo not drawn) | 4100 nM
CC(C)NC(=O)Nc1cccc(CN2C(=O)C(OC(=O)Nc3ccccc3)CCc3ccccc32)c1 (stereo not drawn) | 450 nM
CC(C)NC(=O)Nc1cccc(CN2C(=O)C(NC(=O)Nc3ccc4ccsc4c3)CCc3ccccc32)c1 (stereo not drawn) | 7.8 nM
CC(C)NC(=O)Cc1cccc(CN2C(=O)C(NC(=O)Nc3ccccc3)CCc3ccccc32)c1 (stereo not drawn) | 3800 nM
CC(C)NC(=O)Nc1cccc(CN2C(=O)C(NC(=O)Nc3ccccc3)CCCc3ccccc32)c1 (stereo not drawn) | 56 nM
O=C(Nc1ccccc1)NC1CCc2ccccc2N(Cc2cccc(NC(=O)Oc3ccccc3)c2)C1=O (stereo not drawn) | > 10000 nM
O=C(Nc1cccc(CN2C(=O)C(NC(=O)Nc3ccccc3)CCc3ccccc32)c1)NC1CC1 (stereo not drawn) | 910 nM
CC(C)NC(=O)Nc1cccc(CN2C(=O)C(/N=C(\N)Nc3ccc(O)cc3)CCc3ccccc32)c1 (stereo not drawn) | 2.9 nM
CC(C)NC(=O)Nc1cccc(CN2C(=O)C(NC(=O)Nc3ccc4sccc4c3)CCc3ccccc32)c1 (stereo not drawn) | 13 nM
CC(C)NC(=O)Nc1cccc(CN2C(=O)C(NC(=O)Nc3ccccc3)COc3ccccc32)c1 (stereo not drawn) | 470 nM
C/N=C(/Nc1ccccc1)NC1CCc2ccccc2N(Cc2cccc(NC(=O)NC(C)C)c2)C1=O (stereo not drawn) | 15 nM
O=C(Nc1ccccc1)Nc1cccc(CN2C(=O)C(NC(=O)Nc3ccccc3)CCc3ccccc32)c1 (stereo not drawn) | > 10000 nM
COc1ccc(NC(=O)NC2CCc3ccccc3N(Cc3cccc(NC(=O)NC(C)C)c3)C2=O)cc1 (stereo not drawn) | 80 nM
CC(C)NC(=O)Nc1cccc(CN2C(=O)C(NS(=O)(=O)c3ccccc3)CCc3ccccc32)c1 (stereo not drawn) | 5500 nM

Compound | Ki
CC(C)NC(=O)Nc1cccc(CN2C(=O)C(NC(=O)Nc3ccc(N(C)C)cc3)CCc3ccccc32)c1 (stereo not drawn) | 66 nM
CC(C)NC(=O)Nc1cccc(CN2C(=O)C(NC(=O)Nc3nc4ccccc4s3)CCc3ccccc32)c1 (stereo not drawn) | 690 nM
CC(C)NC(=O)Nc1cccc(CN2C(=O)C(NC(=O)Nc3ccc4[nH]ccc4c3)CCc3ccccc32)c1 (stereo not drawn) | 18 nM
CC(C)NC(=O)Nc1cccc(CN2C(=O)C(NC(=O)Nc3cc(F)cc(F)c3)CCc3ccccc32)c1 (stereo not drawn) | 86 nM
CC(C)NC(=O)Nc1cccc(CN2C(=O)C(NC(=O)Nc3ccc4ccoc4c3)CCc3ccccc32)c1 (stereo not drawn) | 7.8 nM
CC(C)NC(=O)Nc1cccc(CN2C(=O)C(NC(=O)c3ccccc3)CCc3ccccc32)c1 (stereo not drawn) | > 10000 nM
CC(C)NC(=O)Nc1cccc(CN2C(=O)C(NC(=O)Nc3cccc(F)c3F)CCc3ccccc32)c1 (stereo not drawn) | 100 nM
CC(C)(C)OC(=O)Nc1cccc(CN2C(=O)C(NC(=O)Nc3ccccc3)CCc3ccccc32)c1 (stereo not drawn) | 1200 nM
CC(C)NC(=O)Nc1cccc(CN2C(=O)C(NC(=O)Nc3ccc(Cl)cc3)CCc3ccccc32)c1 (stereo not drawn) | 71 nM
CC(C)CNC(=O)Nc1cccc(CN2C(=O)C(NC(=O)Nc3ccccc3)CCc3ccccc32)c1 (stereo not drawn) | 140 nM
CN(C(=O)OC(C)(C)C)c1cccc(CN2C(=O)C(NC(=O)Nc3ccccc3)CCc3ccccc32)c1 (stereo not drawn) | > 10000 nM
CC(C)(C)NC(=O)Nc1cccc(CN2C(=O)C(NC(=O)Nc3ccccc3)CCc3ccccc32)c1 (stereo not drawn) | 75 nM
CC(C)NC(=O)Nc1cccc(CN2C(=O)C(NC(=O)Nc3ccc(N)cc3)CCc3ccccc32)c1 (stereo not drawn) | 200 nM
CC(C)NC(=O)Nc1cccc(CN2C(=O)C(NC(=O)Nc3ccc4ncsc4c3)CCc3ccccc32)c1 (stereo not drawn) | 5.1 nM
Nc1cccc(CN2C(=O)C(NC(=O)Nc3ccccc3)CCc3ccccc32)c1 (stereo not drawn) | > 10000 nM
CC(C)NC(=O)Nc1cccc(CN2CCCCC(NC(=O)Nc3ccccc3)C2=O)c1 (stereo not drawn) | 7000 nM
CC(C)NC(=O)Nc1cccc(CN2C(=O)C(NC(=O)Nc3ccc(F)cc3)CCc3ccccc32)c1 (stereo not drawn) | 29 nM
CC(C)NC(=O)Nc1cccc(CN2C(=O)C(NC(=O)Nc3nncs3)CCc3ccccc32)c1 (stereo not drawn) | 150 nM
NC(=O)Nc1cccc(CN2C(=O)C(NC(=O)Nc3ccccc3)CCc3ccccc32)c1 (stereo not drawn) | > 10000 nM
